According to ChEMBL document CHEMBL4400512, “Searching for new agents active against Candida albicans biofilm: A series of indole derivatives, design, synthesis and biological evaluation” (Eur J Med Chem, 2019):
Values after ≈ are worked out from the molar mass of the structure shown.

Experiments:
[1] = Toxicity in Galleria mellonella larvae assessed as larval survival at 500 ug/ml after 24 hrs relative to control
In short: (§1)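 Ten healthy larvae per group, stored at 15°C in the dark. Each got a 20 µL injection into the haemocoel via the last left proleg, with compound freshly made in sterile water containing <1% v/v DMSO. Larvae were incubated at 30°C and survival scored every 24 h; death was no movement on stimulation plus cuticle discolouration. Controls were untreated, pierced-only and vehicle. Mean % survival of two independent experiments.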

[2] = Toxicity in Galleria mellonella larvae assessed as larval survival at 500 ug/ml after 48 hrs relative to control; in short: as §1
[3] = Toxicity in Galleria mellonella larvae assessed as larval survival at 10 ug/ml after 48 hrs relative to control; in short: as §1
[4] = Toxicity in Galleria mellonella larvae assessed as larval survival at 50 ug/ml after 24 hrs relative to control; in short: as §1
[5] = Toxicity in Galleria mellonella larvae assessed as larval survival at 5 ug/ml after 48 hrs relative to control; in short: as §1
[6] = Toxicity in Galleria mellonella larvae assessed as larval survival at 5 ug/ml after 24 hrs relative to control; in short: as §1
[7] = Toxicity in Galleria mellonella larvae assessed as larval survival at 50 ug/ml after 72 hrs relative to control; in short: as §1
[8] = Toxicity in Galleria mellonella larvae assessed as larval survival at 10 ug/ml after 72 hrs relative to control; in short: as §1
[9] = Toxicity in Galleria mellonella larvae assessed as larval survival at 100 ug/ml after 24 hrs relative to control; in short: as §1
Candida albicans [10] = experiment: Antibiofilm activity against Candida albicans ATCC 10231 assessed as inhibition of mature biofilm formation by XTT reduction assay; type: functional
In short: (§2)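 Biofilm assay after Pierce et al., with compound applied either during biofilm formation or to 24 h pre-formed (mature) biofilm. Read-out is metabolic activity of cells in the biofilm by XTT reduction. BMIC50 is the lowest concentration giving a 50% drop relative to untreated growth control. Tested in triplicate, at least two experiments on separate dates; median reported.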

[11] = Toxicity in Galleria mellonella larvae assessed as larval survival at 100 ug/ml after 48 hrs relative to control; in short: as §1
[12] = Toxicity in Galleria mellonella larvae assessed as larval survival at 100 ug/ml after 72 hrs relative to control; in short: as §1
[13] = Toxicity in Galleria mellonella larvae assessed as larval survival at 5 ug/ml after 72 hrs relative to control; in short: as §1
[14] = Toxicity in Galleria mellonella larvae assessed as larval survival at 50 ug/ml after 48 hrs relative to control; in short: as §1
Candida albicans [15] = experiment: Antifungal activity against planktonic form of Candida albicans ATCC 10231 by broth microdilution method; type: organism-based; conditions: in vitro
In short: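 CLSI M27-A3 broth microdilution. Cells grown on Sabouraud dextrose agar at 35°C for 24 h; final inoculum 1×10^3–5×10^3 cells/mL. Compounds from DMSO stocks, final DMSO below 1%, final range 256–0.25 µg/mL. Controls were DMSO 1% and fluconazole reference. MIC50 is the lowest concentration giving ≥50% growth inhibition. Three independent experiments in duplicate; median reported.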

[16] = Toxicity in Galleria mellonella larvae assessed as larval survival at 10 ug/ml after 24 hrs relative to control; in short: as §1
[17] = Toxicity in Galleria mellonella larvae assessed as larval survival at 500 ug/ml after 72 hrs relative to control; in short: as §1
Candida albicans [18] = experiment: Antibiofilm activity against Candida albicans ATCC 10231 assessed as inhibition of biofilm formation by XTT reduction assay; type: functional; in short: as §2
Candida albicans [19] = experiment: Antifungal activity against planktonic form of Candida albicans PMC 1042 by broth microdilution method; type: organism-based; conditions: in vitro
In short: (§3)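 Broth microdilution per CLSI M27-A3 and M27-S4. Strains were grown on Sabouraud dextrose agar at 35°C for 24 h. Final inoculum 1×10^3–5×10^3 cells/mL. Compounds were dissolved in DMSO (final <1%); 1% DMSO served as control. Final range 256–0.25 µg/mL. MIC50 is the lowest concentration giving ≥50% growth inhibition. Three independent experiments in duplicate, median; fluconazole as reference.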

Candida albicans [20] = experiment: Antibiofilm activity against Candida albicans PMC 1042 assessed as inhibition of biofilm formation by XTT reduction assay; type: functional
In short: (§4)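 Biofilm method of Pierce et al. Biofilms were treated either during formation or once mature (24 h preformed). Metabolic activity of the cells within the biofilm was read by XTT reduction. BMIC50 is the lowest concentration giving a 50% drop in metabolic activity versus the untreated growth control. At least two experiments on separate dates, triplicate, reported as median.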

Candida albicans [21] = experiment: Antifungal activity against planktonic form of Candida albicans PMC 1082 by broth microdilution method; type: organism-based; conditions: in vitro; in short: as §3
Candida albicans [22] = experiment: Antibiofilm activity against Candida albicans ATCC 10261 assessed as inhibition of mature biofilm formation by XTT reduction assay; type: functional; in short: as §4
Candida albicans [23] = experiment: Antibiofilm activity against Candida albicans PMC 1042 assessed as inhibition of mature biofilm formation by XTT reduction assay; type: functional; in short: as §4
Candida albicans [24] = experiment: Antibiofilm activity against Candida albicans PMC 1082 assessed as inhibition of biofilm formation by XTT reduction assay; type: functional; in short: as §4
Candida albicans [25] = experiment: Antifungal activity against planktonic form of Candida albicans ATCC 10261 by broth microdilution method; type: organism-based; conditions: in vitro; in short: as §3
Candida albicans [26] = experiment: Antibiofilm activity against Candida albicans PMC 1082 assessed as inhibition of mature biofilm formation by XTT reduction assay; type: functional; in short: as §4
Candida albicans [27] = experiment: Antibiofilm activity against Candida albicans ATCC 10261 assessed as inhibition of biofilm formation by XTT reduction assay; type: functional; in short: as §4
[28] = Toxicity in Galleria mellonella larvae assessed as larval survival at 1000 ug/ml after 24 hrs relative to control; in short: as §1
[29] = Toxicity in Galleria mellonella larvae assessed as larval survival at 1000 ug/ml after 72 hrs relative to control; in short: as §1
[30] = Toxicity in Galleria mellonella larvae assessed as larval survival at 1000 ug/ml after 48 hrs relative to control; in short: as §1

| Structure (SMILES) | survival at 24 h [1] [%] | survival at 48 h [2] [%] | survival at 48 h [3] [%] | survival at 24 h [4] [%] | survival at 48 h [5] [%] | survival at 24 h [6] [%] | survival at 72 h [7] [%] | survival at 72 h [8] [%] | survival at 24 h [9] [%] | MBIC50 (Candida albicans [10]) [µg/mL] | survival at 48 h [11] [%] | survival at 72 h [12] [%] | survival at 72 h [13] [%] | survival at 48 h [14] [%] | MIC50 (Candida albicans [15]) [µg/mL] | survival at 24 h [16] [%] | survival at 72 h [17] [%] | MBIC50 (Candida albicans [18]) [µg/mL] | MIC50 (Candida albicans [19]) [µg/mL] | MBIC50 (Candida albicans [20]) [µg/mL] | also measured |
| --- | --- | --- | --- | --- | --- | --- | --- | --- | --- | --- | --- | --- | --- | --- | --- | --- | --- | --- | --- | --- | --- |
| O=[N+]([O-])c1ccccc1CNCCc1c[nH]c2ccccc12 | 100 | 100 | 100 | 90 | 100 | 100 | 90 | 100 | 90 | 8 | 90 | 90 | 100 | 90 | > 128 | 100 | 100 | 64 |  |  |  |
| c1ccc(Oc2ccc(CNCCc3c[nH]c4ccccc34)cc2)cc1 | 90 | 70 | 100 | 100 | 100 | 100 | 100 | 100 | 100 | 2 | 100 | 100 | 100 | 100 | 4 (≈ 11.7 µM) | 100 | 70 | 2 | 64 (≈ 187 µM) | 8 | MIC50 (Candida albicans [21]): 16 µg/mL (≈ 46.7 µM); MBIC50 (Candida albicans [22]): 8 µg/mL; MBIC50 (Candida albicans [23]): 2 µg/mL; MBIC50 (Candida albicans [24]): 8 µg/mL; MIC50 (Candida albicans [25]): 16 µg/mL (≈ 46.7 µM); MBIC50 (Candida albicans [26]): 2 µg/mL; MBIC50 (Candida albicans [27]): 8 µg/mL |
| CC(C)Cc1ccc(C(C)C(=O)NCCc2c[nH]c3ccccc23)cc1 (centres undefined) | 100 | 100 | 100 | 100 |  |  | 100 | 100 | 100 | 8 | 100 | 100 |  | 100 | > 128 | 100 | 100 | 16 | > 256 | 8 | survival at 24 h [28]: 100%; MIC50 (Candida albicans [21]): > 256 µg/mL; survival at 72 h [29]: 100%; MBIC50 (Candida albicans [22]): 8 µg/mL; survival at 48 h [30]: 100%; MBIC50 (Candida albicans [23]): 2 µg/mL; MBIC50 (Candida albicans [24]): 8 µg/mL; MIC50 (Candida albicans [25]): > 256 µg/mL; MBIC50 (Candida albicans [26]): 4 µg/mL; MBIC50 (Candida albicans [27]): 8 µg/mL |
| Brc1ccc(CNCCc2c[nH]c3ccccc23)cc1 | 100 | 100 | 100 | 100 | 100 | 100 | 100 | 100 | 100 | 8 | 100 | 100 | 100 | 100 | 64 (≈ 194 µM) | 100 | 100 | 8 | 16 (≈ 48.6 µM) | 8 | MIC50 (Candida albicans [21]): 32 µg/mL (≈ 97.2 µM); MBIC50 (Candida albicans [22]): 8 µg/mL; MBIC50 (Candida albicans [23]): 2 µg/mL; MBIC50 (Candida albicans [24]): 8 µg/mL; MIC50 (Candida albicans [25]): 32 µg/mL (≈ 97.2 µM); MBIC50 (Candida albicans [26]): 4 µg/mL; MBIC50 (Candida albicans [27]): 8 µg/mL |
